Data on 14 molecules can be found in PubChem BioAssay.

The source made the active and inactive calls.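 How the source made its calls, unless noted: active means viability loss from added drug above about 55%, and viability with drug at most 40%, in both replicates (limit read from the data, passing the limit was not always enough); inconclusive means both conditions met in only one replicate; inactive means neither replicate meets both conditions.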

Experiment [1] is described as follows: reducers of endogenous Her2 protein level, primary screen, SKBR3 breast tumor cells, AlphaScreen, ATP viability (AID 461;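 active means Her2 level under about 52% in both replicate screens, with viability over 70% of control, limit read from the data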;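 on Her2 level: lower value means less Her2 protein in the cells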;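 on viability: percent of carrier control wells set as 100% viability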). The settings on record: 18-24 h, measured here: SKBR3 viability, ATP luminescence, at 10 µM. For orientation: Bead proximity is the source of the signal in Alpha formats.
Experiment [2] has as its target Receptor tyrosine-protein kinase erbB-2 (Homo sapiens) (UniProt P04626). Described as above. To be noted: 18-24 h, at 10 µM, stronger effect = lower value.
Experiment [3] can be described thus: SK-BR-3 cell growth inhibitors, pilot screen, 24 h, human (AID 572;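 active means viability at or below 10% of carrier control in both of two separate runs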;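 further: compound exposure lasted between 18 and 24 h rather than exactly 24 h; 100% = carrier-treated control wells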). The settings on record: SK-BR-3 viability, CellTiter-Glo luminescence, at 10 µM, stronger effect = lower value. Background: Cellular ATP, detected with luciferase, serves as a proxy for viable cell number.
Experiment [4] in a line: HUVEC growth inhibition – cell-based, human, primary screen (AID 575;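 active means viability at or below 30% in both replicate assays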;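 further: 100% = median of untreated cell wells with 0.1% DMSO on each plate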). The settings on record: HUVEC proliferation, CellTiter-Glo luminescence, 72 h; at 10 µM; stronger effect = lower value. A digest of the protocol: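 Material: primary human umbilical vein endothelial cells / Schedule: 72 h exposure, 37 °C, 5% CO2, 30 min RT equilibration / Signal: ATP-based CellTiter-Glo luminescent read / Read-out basis: percent of median DMSO-control luminescence / Control set: 32 DMSO-only cell-control wells (high), 32 MePR drug-control wells (low) per plate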

The nature of experiment [5]: growth inhibitors of H69AR lung tumor, primary screen, human, duplicate replicates (AID 580;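 active means viability at or under a set limit in both replicates, limit being median viability minus 3 SD, cut at about 48% in these data, passing the limit was not always enough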;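 further: 100% = mean luminescence of untreated wells and 0% = no signal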). The settings on record: H69AR lung tumor cells viability, ATP luminescence, 72 h; at 10 µM; stronger effect = lower value.
Experiment [6] in a line: reversal of MRP1-mediated doxorubicin resistance, pilot screen, H69AR cells, doxorubicin co-treatment (AID 601). To be noted: CellTiter-Glo, 72 h, at 10 µM; for differential viability (reversal): stronger effect = higher value.
The nature of experiment [7]: 384-well plate pilot, post-Golgi transport modulator project, inhibition of yeast transport mutant growth (AID 636; in the data active means inhibition above about 31%). The settings on record: absorbance 615 nm, about 18 h, stronger effect = higher value.
Experiment [8] is described as follows: growth suppression of yeast trafficking mutant, preliminary HTS, modulators of trafficking downstream of Golgi apparatus project, 1536-format plate, OD 615 nm (AID 637; in the data active means inhibition above about 30%). To be noted: yeast transport mutant growth, absorbance 615 nm, 18 h; stronger effect = higher value.
The mark [9] stands for this setting: H69AR cells + 2 uM doxorubicin, measured here: viability with 2 uM doxorubicin, stronger effect = lower value.
[10] abbreviates: H69AR cells, compound alone cytotoxicity.

Chain of Receptor tyrosine-protein kinase erbB-2 (Homo sapiens) (P04626 whole entry, looked up): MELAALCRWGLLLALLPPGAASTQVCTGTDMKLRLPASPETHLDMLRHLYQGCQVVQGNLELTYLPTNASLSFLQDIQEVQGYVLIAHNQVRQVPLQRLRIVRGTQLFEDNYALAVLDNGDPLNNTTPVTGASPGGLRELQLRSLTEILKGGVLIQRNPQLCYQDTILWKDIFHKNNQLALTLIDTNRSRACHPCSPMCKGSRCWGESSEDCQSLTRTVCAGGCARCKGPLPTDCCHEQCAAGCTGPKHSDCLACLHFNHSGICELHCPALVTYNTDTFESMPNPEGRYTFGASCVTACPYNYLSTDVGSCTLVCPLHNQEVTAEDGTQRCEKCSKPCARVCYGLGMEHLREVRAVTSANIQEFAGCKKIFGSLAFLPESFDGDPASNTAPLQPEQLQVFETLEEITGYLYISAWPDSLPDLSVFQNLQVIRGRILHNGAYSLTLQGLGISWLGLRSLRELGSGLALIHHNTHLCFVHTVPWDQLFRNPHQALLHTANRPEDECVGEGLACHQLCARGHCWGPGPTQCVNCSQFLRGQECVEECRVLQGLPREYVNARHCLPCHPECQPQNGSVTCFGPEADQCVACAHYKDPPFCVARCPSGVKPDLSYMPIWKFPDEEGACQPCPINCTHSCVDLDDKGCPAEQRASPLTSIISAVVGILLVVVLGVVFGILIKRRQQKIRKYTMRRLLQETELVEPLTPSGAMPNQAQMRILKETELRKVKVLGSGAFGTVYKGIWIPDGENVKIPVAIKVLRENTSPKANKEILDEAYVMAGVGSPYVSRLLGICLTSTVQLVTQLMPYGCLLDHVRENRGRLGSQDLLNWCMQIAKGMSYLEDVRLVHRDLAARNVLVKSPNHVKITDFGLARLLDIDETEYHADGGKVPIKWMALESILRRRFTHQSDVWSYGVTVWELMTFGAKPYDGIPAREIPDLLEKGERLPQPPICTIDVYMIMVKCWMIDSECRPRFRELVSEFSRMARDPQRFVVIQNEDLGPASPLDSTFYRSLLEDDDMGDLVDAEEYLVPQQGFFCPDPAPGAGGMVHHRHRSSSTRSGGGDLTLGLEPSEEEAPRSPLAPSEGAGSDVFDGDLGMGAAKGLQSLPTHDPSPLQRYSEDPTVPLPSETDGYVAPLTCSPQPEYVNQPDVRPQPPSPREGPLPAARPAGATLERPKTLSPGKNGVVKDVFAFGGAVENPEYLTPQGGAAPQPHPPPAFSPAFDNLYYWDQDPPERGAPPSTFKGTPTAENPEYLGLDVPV

Consider `CCn1c(=O)cc(SCC(=O)Nc2cccnc2)c2ccccc21`, for which the viability in experiment [1] was 91.5%; in experiment [3], 91.5% (inactive); in experiment [4], 56.5% (inactive); in experiment [5], 104% (inactive); in experiment [6] (setting [9]) it was 89.3%; in experiment [6] (setting [10]), 104%. Also, in experiment [2], the Her2 level was 89.5% (inactive). For the same molecule, in experiment [6] (H69AR cells + 2 uM doxorubicin), the differential viability (reversal) is 14.7% (inactive). The inhibition in experiment [7] was -1.32% (inactive); in experiment [8], 1.43% (inactive).
With `CCCCC(c1nnnn1C1CCCC1)N1CCN(C2CCCCC2)CC1` (stereo not given), the viability in experiment [1] was 81.5%; in experiment [3] it was 81.5% (inactive); in experiment [4] it was 106% (inactive); in experiment [5] it was 92.7% (inactive); in experiment [6] (setting [9]), 72.2%; in experiment [6] (setting [10]), 92.7%. Besides, the Her2 level in experiment [2] was 74% (inactive). Also, in experiment [6] (H69AR cells + 2 uM doxorubicin), the differential viability (reversal) is 20.4% (inactive). Moreover, the inhibition in experiment [7] was -6.62% (inactive); in experiment [8] it was 1.83% (inactive).
In the case of `COc1ccc(CNC(=O)CN(C(=O)c2ccc(CN3CCOCC3)o2)C2CCCC2)cc1`, the viability was 124% in experiment [1]; 124% (inactive) in experiment [3]; 89% (inactive) in experiment [4]; 93.1% (inactive) in experiment [5]; 85.8% in experiment [6] (setting [9]); 93.1% in experiment [6] (setting [10]). Moreover, in experiment [2], the Her2 level is 84.5% (inactive). In addition, in experiment [6] (H69AR cells + 2 uM doxorubicin), the differential viability (reversal) was 7.3% (inactive). Further, the inhibition in experiment [7] was -1.87% (inactive); in experiment [8] it was 0.98% (inactive).
Turning to `COc1cccc(C(=O)n2cnnc2N)c1OC`, the viability is 120% in experiment [1]; 120% (inactive) in experiment [3]; 89.2% (inactive) in experiment [4]; 89.9% (inactive) in experiment [5]; 83.1% in experiment [6] (setting [9]); 89.9% in experiment [6] (setting [10]). In addition, in experiment [2], the Her2 level was 88.5% (inactive). Further, the differential viability (reversal) in experiment [6] (H69AR cells + 2 uM doxorubicin) is 6.76% (inactive). The inhibition is -5.6% (inactive) in experiment [7] and -3.49% (inactive) in experiment [8].
In the case of `CCOC(=O)CC(=O)Nc1c(C)cc(C)cc1C`, the viability in experiment [1] is 94.5%; in experiment [3], 94.5% (inactive); in experiment [4], 85% (inactive); in experiment [5], 102% (inactive); in experiment [6] (setting [9]) it was 91.8%; in experiment [6] (setting [10]), 102%. In experiment [2], the Her2 level was 90.5% (inactive). For the same molecule, the differential viability (reversal) in experiment [6] (H69AR cells + 2 uM doxorubicin) is 10.3% (inactive). Besides, the inhibition is 2.57% (inactive) in experiment [7] and -2.95% (inactive) in experiment [8].
For `COCCNC(=O)c1c(N)n(CCC2=CCCCC2)c2nc3ccccc3nc12`, the viability is 102% in experiment [1]; 102% (inactive) in experiment [3]; 78.3% (inactive) in experiment [4]; 89% (inactive) in experiment [5]; 78.2% in experiment [6] (setting [9]); 89% in experiment [6] (setting [10]). The Her2 level in experiment [2] was 92% (inactive). In experiment [6] (H69AR cells + 2 uM doxorubicin), the differential viability (reversal) is 10.8% (inactive). Also, the inhibition was -6.03% (inactive) in experiment [7] and -2.38% (inactive) in experiment [8].
With `COc1ccccc1CC1(C)NC(=O)N(CC(=O)Nc2cc(C)on2)C1=O` (stereo not given), the viability in experiment [1] was 106%; in experiment [3], 106% (inactive); in experiment [4] it was 106% (inactive); in experiment [5] it was 92.7% (inactive); in experiment [6] (setting [9]) it was 83.6%; in experiment [6] (setting [10]), 92.7%. Further, the Her2 level in experiment [2] was 86% (inactive). Also, the differential viability (reversal) in experiment [6] (H69AR cells + 2 uM doxorubicin) is 9.12% (inactive). For the same molecule, the values for the inhibition in experiment [7] and in experiment [8] were -5.81% (inactive) and 4.13% (inactive), respectively.
Take `CCSc1nnc(NC(=O)c2nn(C(C)C)c(=O)c3ccccc23)s1`: the viability was 99% in experiment [1]; 99% (inactive) in experiment [3]; 81.5% (inactive) in experiment [4]; 79.4% (inactive) in experiment [5]; 88.7% in experiment [6] (setting [9]); 79.4% in experiment [6] (setting [10]). In addition, the Her2 level in experiment [2] was 77.5% (inactive). Moreover, the differential viability (reversal) in experiment [6] (H69AR cells + 2 uM doxorubicin) was -9.27% (inactive). Further, the values for the inhibition in experiment [7] and in experiment [8] were -5.39% (inactive) and -2% (inactive), respectively.
Consider `Cc1ccc2c(Cl)cc(Cl)c(OCc3c(C)noc3C)c2n1`, for which the viability in experiment [1] was 102%; in experiment [3], 102% (inactive); in experiment [4], 84.7% (inactive); in experiment [5], 84.9% (inactive); in experiment [6] (setting [9]), 85.1%; in experiment [6] (setting [10]), 84.9%. For the same molecule, the Her2 level in experiment [2] was 99.5% (inactive). The differential viability (reversal) in experiment [6] (H69AR cells + 2 uM doxorubicin) is -0.21% (inactive). The inhibition in experiment [7] is 6.08% (inactive); in experiment [8] it was 13.3% (inactive).
Consider `CC(C)Cc1cc(C(=O)Nc2c(F)cc(F)cc2Br)no1`, for which the viability was 88.5% in experiment [1]; 88.5% (inactive) in experiment [3]; 107% (inactive) in experiment [4]; 113% (inactive) in experiment [5]; 82.8% in experiment [6] (setting [9]); 113% in experiment [6] (setting [10]). Moreover, in experiment [2], the Her2 level was 106% (inactive). Moreover, the differential viability (reversal) in experiment [6] (H69AR cells + 2 uM doxorubicin) is 30% (inactive). Also, the inhibition was 0.64% (inactive) in experiment [7] and -4.33% (inactive) in experiment [8].
Consider `Cc1ccc(Cl)cc1N1CCN(C(=O)C2CCCN(S(=O)(=O)c3cnc[nH]3)C2)CC1` (stereo not given), for which the viability was 86.5% in experiment [1]; 86.5% (inactive) in experiment [3]; 69.8% (inactive) in experiment [4]; 83.8% (inactive) in experiment [5]; 78% in experiment [6] (setting [9]); 83.8% in experiment [6] (setting [10]). In experiment [2], the Her2 level is 99.5% (inactive). Further, in experiment [6] (H69AR cells + 2 uM doxorubicin), the differential viability (reversal) is 5.75% (inactive). For the same molecule, the inhibition was -2.93% (inactive) in experiment [7] and -2.62% (inactive) in experiment [8].
Take `O=C1CC(N2CCN(c3ccc(Cl)c(Cl)c3)CC2)C(=O)N1` (stereo not given): the viability is 67.5% in experiment [1]; 67.5% (inactive) in experiment [3]; 76.5% (inactive) in experiment [4]; 107% (inactive) in experiment [5]; 89.1% in experiment [6] (setting [9]); 107% in experiment [6] (setting [10]). Moreover, in experiment [2], the Her2 level was 103% (inactive). The differential viability (reversal) in experiment [6] (H69AR cells + 2 uM doxorubicin) was 18.3% (inactive). Further, the figures for the inhibition in experiment [7] and in experiment [8] were -2.84% (inactive) and 27.7% (inactive), respectively.
Take `CC1=C(C)C(=O)NC(Nc2nc(C)c3cc(C)cc(C)c3n2)N1` (stereo not given): the viability in experiment [1] is 120%; in experiment [3], 120% (inactive); in experiment [4], 10.6% (active); in experiment [5], 17.2% (active); in experiment [6] (setting [9]), 10.9%; in experiment [6] (setting [10]), 17.2%. The Her2 level in experiment [2] is 79.5% (inactive). Further, in experiment [6] (H69AR cells + 2 uM doxorubicin), the differential viability (reversal) is 6.29% (inactive). Also, the results for the inhibition in experiment [7] and in experiment [8] were -3.59% (inactive) and -3% (inactive), respectively.
Consider `CCOC(=O)c1cc2cc(F)ccc2nc1C`, for which the viability in experiment [1] is 103%; in experiment [3] it was 103% (inactive); in experiment [4], 120% (inactive); in experiment [5] it was 108% (inactive); in experiment [6] (setting [9]), 87.1%; in experiment [6] (setting [10]) it was 108%. Moreover, the Her2 level in experiment [2] was 112% (inactive). Also, in experiment [6] (H69AR cells + 2 uM doxorubicin), the differential viability (reversal) is 20.9% (inactive). Besides, the inhibition in experiment [7] was -0.93% (inactive); in experiment [8] it was -5.9% (inactive).

By viability is commonly meant a read-out of living cells in per cent, often relative to untreated cells. Usually inhibition stands for the drop in the measured response relative to a control, in per cent.
